# Tests used:
# [1] = tested on: Human immunodeficiency virus 1; test: Inhibition of HIV-1 replication in acutely infected human H9 cells after 4 days; conditions: H9, 96 h
# H9 cells (Homo sapiens) = test: Cytotoxicity against human H9 cells after 4 days
# [2] = Therapeutic index, ratio of IC50 for human H9 cells to EC50 for HIV1 3B; assay type: cell-based; conditions: for selectivity ratio: H9 cells (cytotoxicity IC50) and HIV-1 3B (antiviral EC50)
# Method in brief: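 TI calculated as IC50 (Coulter counts of mock-infected cells after 4 days) divided by EC50 (day-4 supernatant p24 ELISA of infected cells). Both were read from the same 4-day plates.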
# [3] = tested on: Human immunodeficiency virus 1; test: Antiviral activity against HIV1 in human H9 cells after 4 days; conditions: h9, 96 h
# [4] = Homo sapiens, H9, 96 h, read-out: IC50
EC50 [1],Activity [3],SMILES,IC50 (H9 cells (Homo sapiens); [4]),selectivity ratio [2],IC50 (H9 cells (Homo sapiens); h9),Ratio IC50/EC50 ([2]; h9)
4 mg/L,–,C[C@H]1[C@H](C)CC[C@]2(C(=O)O)CC[C@]3(C)C(=CC[C@@H]4[C@@]5(C)C[C@@H](O)[C@H](O)C(C)(C)[C@@H]5CC[C@]43C)[C@H]12 [COROSOLIC ACID],8 mg/L,2,–,–
6.1 mg/L,–,CC1(C)CC[C@]2(C(=O)O)CC[C@]3(C)C(=CC[C@@H]4[C@@]5(C)CC[C@H](OC(=O)CCC(=O)O)C(C)(C)[C@@H]5CC[C@]43C)[C@@H]2C1 [OLEANOLIC ACID 3-O-SUCCINATE],6.5 mg/L,1.1,–,–
20 mg/L,–,C[C@@H]1CC[C@]2(C(=O)O)CC[C@]3(C)C(=CC[C@@H]4[C@@]5(C)CC(=O)[C@H](O)C(C)(C)[C@@H]5CC[C@]43C)[C@@H]2[C@]1(C)O,40 mg/L,2,–,–
2 mg/L,–,C[C@H]1[C@H](C)CC[C@]2(C(=O)O)CC[C@]3(C)C(=CC[C@@H]4[C@@]5(C)CC[C@H](O)C(C)(C)[C@@H]5CC[C@]43C)[C@H]12 [URSOLIC ACID],6.5 mg/L,3.3,–,–
8.3 mg/L,–,C[C@@H](CC(=O)O)CC(=O)O[C@H]1CC[C@]2(C)[C@H]3CC=C4[C@@H]5CC(C)(C)CC[C@]5(C(=O)O)CC[C@@]4(C)[C@]3(C)CC[C@H]2C1(C)C,27.5 mg/L,3.3,–,–
–,Not Active,CC1(C)CC[C@]2(C(=O)O)CC[C@]3(C)C(=CC[C@@H]4[C@@]5(C)CC[C@H](OC(=O)C(C)(C)CC(=O)O)C(C)(C)[C@@H]5CC[C@]43C)[C@@H]2C1,9.7 mg/L,–,–,–
–,Not Active,C[C@@H]1CC[C@]2(C(=O)O)CC[C@]3(C)C(=CC[C@@H]4[C@@]5(C)[C@H](O)[C@H](O)[C@H](O)C(C)(C)[C@@H]5CC[C@]43C)[C@@H]2[C@]1(C)O,> 20 mg/L,–,–,–
–,Not Active,C[C@@H]1CC[C@]2(C(=O)O)CC[C@]3(C)C(=CC[C@@H]4[C@@]5(C)C[C@@H](O)[C@@H](O)C(C)(C)[C@@H]5CC[C@]43C)[C@@H]2[C@]1(C)O [EUSCAPHIC ACID],37.5 mg/L,–,–,–
–,Not Active,C[C@@H]1CC[C@]2(C(=O)O)CC[C@]3(C)C(=CC[C@@H]4[C@@]5(C)C[C@@H](O)[C@H](O)C(C)(C)[C@@H]5CC[C@]43C)[C@@H]2[C@]1(C)O [TOMENTIC ACID],15 mg/L,–,–,–
0.5 mg/L,–,CC1(C)CC[C@]2(C(=O)[O-])CC[C@]3(C)C(=CC[C@@H]4[C@@]5(C)CC[C@H](O)C(C)(C)[C@@H]5CC[C@]43C)[C@@H]2C1.[K+],34.3 mg/L,–,–,68.6
–,Not Active,CC1(C)CC[C@]2(C(=O)O)CC[C@]3(C)C(=CC[C@@H]4[C@@]5(C)CC[C@H](OC(=O)COCC(=O)O)C(C)(C)[C@@H]5CC[C@]43C)[C@@H]2C1,22.1 mg/L,–,–,–
0.11 mg/L,–,CC1(C)CC[C@]2(C(=O)O)CC[C@]3(C)C(=CC[C@@H]4[C@@]5(C)CCC(=O)C(C)(C)[C@@H]5CC[C@]43C)[C@@H]2C1 [OLEANONIC ACID],0.8 mg/L,7.3,–,–
1.4 mg/L,–,C[C@@H]1CC[C@]2(C(=O)O)CC[C@]3(C)C(=CC[C@@H]4[C@@]5(C)CC[C@H](O)C(C)(C)[C@@H]5CC[C@]43C)[C@@H]2[C@]1(C)O [POMOLIC ACID],23.3 mg/L,16.6,–,–
1.1 mg/L,–,CC[C@@](C)(CC(=O)O)CC(=O)O[C@H]1CC[C@]2(C)[C@H]3CC=C4[C@@H]5CC(C)(C)CC[C@]5(C(=O)O)CC[C@@]4(C)[C@]3(C)CC[C@H]2C1(C)C,4.4 mg/L,4.1,–,–
15 mg/L,–,CC1(C)CC[C@]2(C(=O)O)CC[C@]3(C)C(=CC[C@@H]4[C@@]5(C)C[C@@H](O)[C@H](O)[C@@](C)(CO)[C@@H]5CC[C@]43C)[C@@H]2C1 (stereo in doubt; 3) [ARJUNOLIC ACID],–,–,36 mg/L,–

# More lines, now with the values behind:
SMILES,EC50 [1],Activity [3],IC50 (H9 cells (Homo sapiens); [4]),selectivity ratio [2],IC50 (H9 cells (Homo sapiens); h9),Ratio IC50/EC50 ([2]; h9)
C[C@@H]1CC[C@]2(C(=O)O)CC[C@]3(C)C(=CC[C@@H]4[C@@]5(C)[C@H](O)C(=O)[C@H](O)C(C)(C)[C@@H]5CC[C@]43C)[C@@H]2[C@]1(C)O,–,Not Active,40 mg/L,–,–,–
C[C@@H]1CC[C@]2(C(=O)O)CC[C@]3(C)C(=CC[C@@H]4[C@@]5(C)[C@H](O)[C@@H](O)[C@@H](O)C(C)(C)[C@@H]5CC[C@]43C)[C@@H]2[C@]1(C)O,35 mg/L,–,> 100 mg/L,> 2.9,–,–
CC1(C)CC[C@]2(C(=O)O)CC[C@]3(C)C(=CC[C@@H]4[C@@]5(C)CC[C@H](OC(=O)CC(C)(C)C(=O)O)C(C)(C)[C@@H]5CC[C@]43C)[C@@H]2C1,–,–,11.2 mg/L,22400,–,–
CC1(C)CC[C@]2(C(=O)O)CC[C@]3(C)C(=CC[C@@H]4[C@@]5(C)CC[C@H](OC(=O)CC6(CC(=O)O)CCCC6)C(C)(C)[C@@H]5CC[C@]43C)[C@@H]2C1,–,–,4.7 mg/L,3.9,–,–
C=C(C)[C@@H]1CC[C@]2(C(=O)O)CC[C@]3(C)[C@H](CC[C@@H]4[C@@]5(C)C[C@@H](O)[C@H](O)C(C)(C)[C@@H]5CC[C@]43C)[C@@H]12 [ALPHITOLIC ACID],20 mg/L,–,4 mg/L,0.25,–,–
CC1(C)CC[C@]2(C(=O)O)CC[C@]3(C)C(=CC[C@@H]4[C@@]5(C)C[C@@H](O)[C@H](O)[C@@](C)(CO)[C@@H]5CC[C@]43C)[C@@H]2C1 (stereo in doubt; 2) [ARJUNOLIC ACID],–,–,–,–,8 mg/L,–
CC(C)(CC(=O)O)CC(=O)O[C@H]1CC[C@]2(C)[C@H]3CC=C4[C@@H]5CC(C)(C)CC[C@]5(C(=O)O)CC[C@@]4(C)[C@]3(C)CC[C@H]2C1(C)C,–,–,14.2 mg/L,9.3,–,–
CC1(C)CC[C@]2(C(=O)O)CC[C@]3(C)C(=CC[C@@H]4[C@@]5(C)CC[C@H](O)C(C)(C)[C@@H]5CC[C@]43C)[C@@H]2C1 [OLEANOLIC_ACID],–,–,21.8 mg/L,–,–,–
C[C@H]1[C@H](C)CC[C@]2(C(=O)O)CC[C@]3(C)C(=CC[C@@H]4[C@@]5(C)C[C@@H](O)[C@H](O)[C@@](C)(CO)[C@@H]5CC[C@]43C)[C@H]12 [ASIATIC ACID],–,Not Active,9 mg/L,–,–,–
CC1(C)CC[C@]2(C(=O)O)CC[C@]3(CO)C(=CC[C@@H]4[C@@]5(C)CC[C@H](O)C(C)(C)[C@@H]5CC[C@]43C)[C@@H]2C1,4.4 mg/L,–,25 mg/L,5.7,–,–
CC1(C)CC[C@]2(C(=O)O)CC[C@]3(C)C(=CC[C@@H]4[C@@]5(C)CC[C@H](OC(=O)CCCC(=O)O)C(C)(C)[C@@H]5CC[C@]43C)[C@@H]2C1,–,–,14.6 mg/L,2.1,–,–
